Article PMC10203381 (Plant Communications, 2022)

Experiments:
N. benthamiana leaves = experiment: Leaf bleaching after infiltration with inhibitors; assay type: in vivo, Nicotiana benthamiana; details: FSM 200 μM or NF 40 μM in the agroinfiltration mixture; observed at 5 dpi
Procedure, shortened: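 Leaves of 4-week-old plants were agroinfiltrated with an SlDXS1 construct plus an HcPro silencing suppressor (9:1). FSM 200 μM, NF 40 μM or water was included in the infiltration mixture. Bleaching was scored visually at 5 dpi.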

SlDXS1-GFP = assay type: in vivo, Nicotiana benthamiana; details: 3 dpi; for number of fluorescent spots (SlDXS1-GFP aggregates) per chloroplast: FSM 200 μM or NF 40 μM, compared with untreated controls
Procedure, shortened: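 Agrobacterium GV3101 carrying SlDXS1-GFP was resuspended to OD600 0.8 in 10 mM MgCl2, 10 mM MES, 150 μM acetosyringone, pH 5.6. It was held 1.5 h at 28°C, then mixed 9:1 with an HcPro silencing-suppressor strain. FSM 200 μM, NF 40 μM or water was added before infiltrating leaves of 4-week-old plants. At 3 dpi, confocal imaging used 488 nm excitation and BP515-525 emission alongside chlorophyll fluorescence. Chloroplast and GFP-dot areas were measured from ≥7 images of different leaves, shown as mean and SD.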

SlDXS1 [1] = assay type: in vivo, Nicotiana benthamiana; details: FSM 200 μM or NF 40 μM; 5 dpi; compared with mock-treated controls
Procedure, shortened: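 Agrobacterium GV3101 carrying untagged SlDXS1 at OD600 0.8 in MES/MgCl2/acetosyringone buffer, pH 5.6, was mixed 9:1 with an HcPro strain. FSM 200 μM, NF 40 μM or water was added before infiltrating 4-week-old leaves. At 5 dpi, about 300 mg of frozen tissue was extracted in TKMES with protease inhibitors and Triton, then cleared at 2800 g, 4°C. Samples in non-denaturing loading buffer were run on 7% SDS-PAGE and blotted with anti-DXS 1:500 overnight at 4°C.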

[2] = test system: MEP pathway intermediates in N. benthamiana leaves; assay type: in vivo, Nicotiana benthamiana; details: leaves infiltrated with SlDXS1, FSM 200 μM or NF 40 μM, 5 dpi; for Metabolite concentration DXP: control 7.69; for Metabolite concentration MEP: control 351.35; for Metabolite concentration MEcPP: control 671.68
EcDXS = molecular target: T1, EcDXS (Escherichia coli, UniProt P77488); assay type: cell-based
T1 sequence (P77488 1-620): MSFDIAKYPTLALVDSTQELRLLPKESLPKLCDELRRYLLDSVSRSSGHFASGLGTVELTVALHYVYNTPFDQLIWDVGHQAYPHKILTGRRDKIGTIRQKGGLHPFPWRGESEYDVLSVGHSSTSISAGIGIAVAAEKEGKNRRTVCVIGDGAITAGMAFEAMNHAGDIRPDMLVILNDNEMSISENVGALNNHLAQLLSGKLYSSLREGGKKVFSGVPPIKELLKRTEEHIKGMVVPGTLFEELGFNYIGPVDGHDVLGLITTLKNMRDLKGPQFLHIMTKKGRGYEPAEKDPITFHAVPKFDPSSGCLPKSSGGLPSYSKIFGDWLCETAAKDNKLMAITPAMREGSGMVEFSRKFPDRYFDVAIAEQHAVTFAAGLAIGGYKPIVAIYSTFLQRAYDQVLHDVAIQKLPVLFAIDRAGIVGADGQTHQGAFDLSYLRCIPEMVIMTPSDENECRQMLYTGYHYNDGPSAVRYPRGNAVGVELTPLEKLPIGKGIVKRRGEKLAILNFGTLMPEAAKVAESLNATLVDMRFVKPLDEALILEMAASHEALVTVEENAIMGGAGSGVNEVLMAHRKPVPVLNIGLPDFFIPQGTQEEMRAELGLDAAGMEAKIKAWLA

SlDXS1 [3] = molecular target: T2, SlDXS1 (Solanum lycopersicum, UniProt Q9XH50); assay type: cell-based
T2 sequence (Q9XH50 58-719): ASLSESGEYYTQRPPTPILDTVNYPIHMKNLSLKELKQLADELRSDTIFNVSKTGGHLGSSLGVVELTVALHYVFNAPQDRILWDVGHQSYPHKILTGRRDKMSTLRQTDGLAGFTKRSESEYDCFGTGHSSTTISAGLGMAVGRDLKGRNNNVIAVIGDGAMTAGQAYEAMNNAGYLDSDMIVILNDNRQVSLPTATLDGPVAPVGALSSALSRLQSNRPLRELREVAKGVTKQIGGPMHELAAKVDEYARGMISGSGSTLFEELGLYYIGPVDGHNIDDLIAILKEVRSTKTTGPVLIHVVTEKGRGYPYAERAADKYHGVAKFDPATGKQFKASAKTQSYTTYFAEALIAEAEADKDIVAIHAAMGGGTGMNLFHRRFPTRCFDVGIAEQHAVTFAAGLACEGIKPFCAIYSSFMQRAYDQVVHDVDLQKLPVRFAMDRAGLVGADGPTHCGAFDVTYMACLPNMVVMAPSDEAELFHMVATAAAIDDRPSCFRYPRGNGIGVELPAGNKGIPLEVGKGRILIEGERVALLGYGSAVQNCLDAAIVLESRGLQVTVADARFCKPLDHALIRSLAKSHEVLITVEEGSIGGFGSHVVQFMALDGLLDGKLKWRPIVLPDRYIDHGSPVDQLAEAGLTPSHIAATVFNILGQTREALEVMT

[4] = test system: E. coli EcAB4-10 cells (EcDXS activity)
SlDXS1 [5] = molecular target: T2, SlDXS1; experiment: Isothermal titration calorimetry; assay type: binding

## O=CN(O)CCCP(=O)(O)O [FSM, fosmidomycin]
N. benthamiana leaves
  leaf phenotype: bleaching phenotype
SlDXS1-GFP
  number of fluorescent spots (SlDXS1-GFP aggregates) per chloroplast: higher amounts
SlDXS1 [1]
  dimer-to-monomer ratio of SlDXS1: increased
[2]
  Metabolite concentration DXP: 641.99 pg/mg dry weight
  Metabolite concentration MEP: 7.67 pg/mg dry weight
  Metabolite concentration MEcPP: 31.03 pg/mg dry weight

## C[C@@](O)(CCO)CC(=O)O [MVA, mevalonic acid]
EcDXS
  proportion of EcDXS dimers: proportion of dimers decreased
  ratio of insoluble (aggregated) to soluble EcDXS protein: higher ratio of insoluble (aggregated) to soluble
SlDXS1 [3]
  proportion of SlDXS1 dimers: proportion of dimers decreased
  ratio of insoluble (aggregated) to soluble SlDXS1 protein: higher ratio of insoluble (aggregated) to soluble
[4]
  cell growth (OD600): did not show any growth impairment
  intracellular DXP levels: much lower
  intracellular IPP/DMAPP levels: markedly increased

## CNc1cnn(-c2cccc(C(F)(F)F)c2)c(=O)c1Cl [NF, norflurazon]
N. benthamiana leaves
  leaf phenotype: bleaching phenotype
SlDXS1-GFP
  number of fluorescent spots (SlDXS1-GFP aggregates) per chloroplast: lower amounts
SlDXS1-GFP; NF 40 μM
  size of the fluorescent spots (SlDXS1-GFP aggregates): larger
SlDXS1 [1]
  dimer-to-monomer ratio of SlDXS1: decreased
[2]
  Metabolite concentration DXP: 5.73 pg/mg dry weight
  Metabolite concentration MEP: 175.33 pg/mg dry weight
  Metabolite concentration MEcPP: 405.61 pg/mg dry weight

## Cc1ncc(C[n+]2csc(CCO[P@](=O)(O)OP(=O)(O)O)c2C)c(N)n1 [TPP, thiamine diphosphate]
SlDXS1 [5]
  Kd: 4.2 ± 0.7 µM
